Measurements of several laboratories.
Cell line: HeLa
Observed: cell growth or viability

CC(C)CCOc1cc(C[n+]2c(-c3ccccc3)n(CCC(C)C)c3ccccc32)c(OCCC(C)C)c2ccccc12 — IC50 (MTT; 24 h): 7.3 µM
CSc1ccccc1-c1ccc(C(N)=O)c2[nH]c3c(c12)CC(N)CC3 (stereo not shown) — IC50: 0.21 µM
COc1ccc(CNC(=O)Cn2cc(COc3ncnc4[nH]cnc34)nn2)cc1 — IC50 (MTT): 29.6 µM
C=C[C@]1(C)C=C2CC[C@H]3C(C)(C)CCC[C@]3(C)[C@H]2CC1 — IC50 (MTT; 75 h): 130 µM
COc1cccc2c1C(=O)c1c(O)c3c(c(O)c1C2=O)C[C@@](O)(C(=O)CO)C[C@@H]3O[C@H]1C[C@H](N)[C@H](O)[C@H](C)O1 — IC50 (MTT; 48 h): 0.2 µM
CC(C)CCn1c[n+](CC(=O)c2cc(OC(C)C)c3ccccc3c2OC(C)C)c2ccccc21 — IC50 (MTT; 24 h): 12.9 µM
Cc1cccc(NC(=O)Cn2cc(COc3ncnc4[nH]cnc34)nn2)c1 — IC50 (MTT): 28.6 µM
CC(C)CCOc1cc(C(=O)C[n+]2cn(C)c3ccccc32)c(OCCC(C)C)c2ccccc12 — IC50 (MTT; 24 h): 13.9 µM
CN(C)c1ccc(Nc2nc(-c3ccncc3)nc3c2CC(N)CC3)cc1 (stereo not shown) — IC50 (MTT): 38.2 µM
CC(=O)O[C@@]12CO[C@@H]1C[C@H](O)[C@@]1(C)C(=O)[C@H](O)C3=C(C)[C@@H](OC(=O)[C@H](O)[C@@H](NC(=O)OC(C)(C)C)c4ccccc4)C[C@@](O)([C@@H](OC(=O)c4ccccc4)[C@H]21)C3(C)C — IC50 (MTT; 48 h): 60.7 µM
CC(C)CCOc1cc(C(=O)C[n+]2ccn(CCC(C)C)c2)c(OCCC(C)C)c2ccccc12 — IC50 (MTT; 24 h): 10.1 µM
COc1cccc2c1C(=O)c1c(O)c3c(c(O)c1C2=O)C[C@@](O)(C(=O)CO)C[C@@H]3O[C@H]1C[C@H](N)[C@H](O)[C@H](C)O1 — IC50 (MTT): 6.89 µM
COc1cccc(-c2cc(NCc3ccc4c(c3)OCO4)nc(N)n2)c1 — IC50 (CCK-8; 72 h): 0.188 µM
[Cl-].[Li+] — IC50 (MTT): > 10000 µM
CCC(=CCc1c(O)cc2c(c1O)C(=O)C[C@H](c1ccccc1O)O2)CC — IC50 (MTT): 37.4 µM
Fc1ccccc1Nc1nc(-c2ccncc2)nc2c1CNCC2 — IC50 (MTT): > 100 µM
CCCNC(=S)N/N=C/c1cccc2cc3ccccc3nc12 — IC50 (MTT; 48 h): 36.2 µM
CN1C(=O)C(=O)c2cc3c(c4c2c1cc1ccccc14)OCO3 — IC50 (MTT; 75 h): 56.9 µM
CNC(=S)N/N=C/c1cccc2cc3ccccc3nc12 — IC50 (MTT; 48 h): 21.8 µM
CC(C)CCOc1cc(C[n+]2cn(CCC(C)C)c3cc(-c4ccccc4)c(-c4ccccc4)cc32)c(OCCC(C)C)c2ccccc12 — IC50 (MTT; 24 h): 11.2 µM
CCC(=CCc1c(O)cc2c(c1O)C(=O)CC(c1ccc(O)cc1)O2)CC (stereo in doubt) — IC50 (MTT): 19.1 µM
CC(C)CCOc1cc(C[n+]2c(-c3ccc(F)cc3)n(CCC(C)C)c3ccccc32)c(OCCC(C)C)c2ccccc12 — IC50 (MTT; 24 h): 9.4 µM
CC(C)CNC(=S)N/N=C/c1cccc2cc3ccccc3nc12 — IC50 (MTT; 48 h): 25.5 µM
CC(C)CCOc1cc(C(=O)C[n+]2cn(Cc3ccccc3)c3ccccc32)c(OCCC(C)C)c2ccccc12 — IC50 (MTT; 24 h): 14.8 µM
O=[N+]([O-])c1ccc(NC(=S)N/N=C/c2cccc3cc4ccccc4nc23)cc1 — IC50 (MTT; 48 h): 7.5 µM
COc1cccc2c1C(=O)c1c(O)c3c(c(O)c1C2=O)C[C@@](O)(C(=O)CO)C[C@@H]3O[C@H]1C[C@H](N)[C@H](O)[C@H](C)O1 — IC50: 0.03 µM
COc1ccc(-c2n(CCC(C)C)c3ccccc3[n+]2Cc2cc(OCCC(C)C)c3ccccc3c2OCCC(C)C)cc1 — IC50 (MTT; 24 h): 10.9 µM
Cc1sc2c(c1C)C(c1ccc(Cl)cc1)=N[C@@H](CC(=O)NCCCCNC(=O)COc1cccc3c1C(=O)N(C1CCC(=O)NC1=O)C3=O)c1nnc(C)n1-2 (stereo partly shown) — IC50 (CCK-8; 72 h): > 10 µM
